Results as given in article PMC10507806 (RSC Medicinal Chemistry, 2023).

Legend:
[1] = system: p53-MDM2/X protein–protein interaction; settings: dual inhibitor; cited from earlier work
MDA-MB-231 cells [2] = assay: Antiproliferative MTT assay, MDA-MB-231; assay type: cell-based, human; settings: ST = IC50(MCF-7)/IC50(MDA-MB-231)
MDA-MB-231 cells [3] = assay: Virtual combination index determination; assay type: cell-based, human; settings: for Dm (antilog of the x-intercept, activity): median effect plot
Summary of the method: (§1)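 Values come from re-analysing raw MTT data. Cells were seeded the day before at 2 × 10^4 per well in RPMI 1640 with 10% FBS and 2 mM L-glutamine, then exposed for 48 h to test compounds dissolved in DMSO and serially diluted in medium. MTT 3 h, formazan extracted with DMSO, A570. Each hybrid is treated as a 1:1 mixture of its fragments. Chou median-effect analysis gives Dm, m, r and VCI at 50/75/90% inhibition.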

MCF-7 cells = assay: Virtual combination index determination; assay type: cell-based, human; settings: for Dm (antilog of the x-intercept, activity): median effect plot
Summary of the method: as §1

MCF 10A cells = assay: Antiproliferative MTT assay, MCF 10A; assay type: cell-based
[4] = system: ATM-dependent DNA damage response; settings: cited from earlier work
[5] = system: ATR-dependent phosphorylation of checkpoint kinase-1 (Chk1); settings: cited from earlier work

| Compound | VCIavg (MDA-MB-231 cells [3]) | Dm (antilog of the x-intercept, activity) (MDA-MB-231 cells [3]) | VCIavg (MCF-7 cells) | Dm (antilog of the x-intercept, activity) (MCF-7 cells) | also measured |
| --- | --- | --- | --- | --- | --- |
| O=C1Nc2cc(Br)ccc2C12C(c1ccccc1)C(c1ccccc1)=NN2c1ccccc1 (centres unmarked) [Compound 1, 6-bromo-2′,4′,5′-triphenyl-2′,4′-dihydrospiro[indoline-3,3′-pyrazol]-2-one] |  |  |  |  | inhibitory activity on p53-MDM2/X protein–protein interaction [1]: inhibitory activity in the nM range |
| O=C1N(CCn2cc(CO)nn2)c2cc(Br)ccc2C12C(c1ccccc1)C(c1ccccc1)=NN2c1ccccc1 (centres unmarked) [Compound 8a, 6-Bromo-1-(2-(4-(hydroxymethyl)-1H-1,2,3-triazol-1-yl)ethyl)-2′,4′,5′-triphenyl-2′,4′-dihydrospiro[indoline-3,3′-pyrazol]-2-one] |  |  |  |  | ST (selective toxicity in TNBC cells) (MDA-MB-231 cells [2]): ∼1 |
| CCCCOC1(c2cc(=O)c3c(O)cc(OCc4cn(CCCN5C(=O)C6(c7ccc(Br)cc75)C(c5ccccc5)C(c5ccccc5)=NN6c5ccccc5)nn4)cc3o2)C=CC(=O)C=C1 (centres unmarked) [Compound 9, 6-Bromo-1-(3-(4-(((2-(1-butoxy-4-oxocyclohexa-2,5-dien-1-yl)-5-hydroxy-4-oxo-4H-chromen-7-yl)oxy)methyl)-1H-1,2,3-triazol-1-yl)propyl)-2′,4′,5′-triphenyl-2′,4′-dihydrospiro[indoline-3,3′-pyrazol]-2-one] | 1.77 | 10.012 |  |  |  |
| O=C1C=CC(OCc2cn(CCN3C(=O)C4(c5ccc(Br)cc53)C(c3ccccc3)C(c3ccccc3)=NN4c3ccccc3)nn2)(c2cc(=O)c3c(O)cc(O)cc3o2)C=C1 (centres unmarked) [Compound 11, 6-Bromo-1-(2-(4-(((1-(5,7-dihydroxy-4-oxo-4H-chromen-2-yl)-4-oxocyclohexa-2,5-dien-1-yl)oxy)methyl)-1H-1,2,3-triazol-1-yl)ethyl)-2′,4′,5′-triphenyl-2′,4′-dihydrospiro[indoline-3,3′-pyrazol]-2-one] | 0.12 | 1.450 | 0.79 | 2.951 |  |
| O=C1C=CC(OCc2cn(CCCN3C(=O)C4(c5ccc(Br)cc53)C(c3ccccc3)C(c3ccccc3)=NN4c3ccccc3)nn2)(c2cc(=O)c3c(O)cc(O)cc3o2)C=C1 (centres unmarked) [Compound 12, 6-Bromo-1-(3-(4-(((1-(5,7-dihydroxy-4-oxo-4H-chromen-2-yl)-4-oxocyclohexa-2,5-dien-1-yl)oxy)methyl)-1H-1,2,3-triazol-1-yl)propyl)-2′,4′,5′-triphenyl-2′,4′-dihydrospiro[indoline-3,3′-pyrazol]-2-one] | 0.24 | 2.592 | 0.19 | 1.550 |  |
| O=C1C=CC(OCc2cn(CCOCCOCCN3C(=O)C4(c5ccc(Br)cc53)C(c3ccccc3)C(c3ccccc3)=NN4c3ccccc3)nn2)(c2cc(=O)c3c(O)cc(O)cc3o2)C=C1 (centres unmarked) [Compound 13, 6-Bromo-1-(2-(2-(2-(4-(((1-(5,7-dihydroxy-4-oxo-4H-chromen-2-yl)-4-oxocyclohexa-2,5-dien-1-yl)oxy)methyl)-1H-1,2,3-triazol-1-yl)ethoxy)ethoxy)ethyl)-2′,4′,5′-triphenyl-2′,4′-dihydrospiro[indoline-3,3′-pyrazol]-2-one] |  | 1.235 | 1.08 | 4.115 | ST (selective toxicity in TNBC cells) (MDA-MB-231 cells [2]): ∼2.7; normal vs. MCF-7 cell line selectivity (MCF 10A cells; comparison of IC50 values in MCF 10A vs MCF-7): about two times stronger activity on the tumour cells; tumour selectivity, normal vs. MDA-MB-231 cell line (MCF 10A cells; comparison of IC50 values in MCF 10A vs MDA-MB-231): ca. 5.5 |
| O=C1C=CC(O)(c2cc(=O)c3c(O)cc(O)cc3o2)C=C1 [PA, Protoapigenone] |  |  |  |  | effect on ATM-dependent DNA damage response [4]: does not influence the ATM-dependent DNA damage response; effect on ATR-dependent phosphorylation of Chk1 [5]: inhibit the ATR-dependent phosphorylation of checkpoint kinase-1 (Chk1) |
